# In the library only some 3.1% were active in any assay of this set; here they are far more common.
# miR122 inh – inhibitors of miR-122 in Huh7 cells | 340,000 tested, 0.3% active | Huh7 miR-122 Renilla luciferase sensor, 48 h; neutral wells = 0, positive control = 100 | activation (reporter increase), % at 12.5 µM;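 active = mean replicate activation score at least 90 and every replicate individually at or above 90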;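 also: higher luciferase means less miR-122 activity so hits act as miR-122 inhibitors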
# CFTR F508del cor – correctors of CFTR F508del function in bronchial epithelial cells. CFBE cells, YFP halide quenching; stimulated with forskolin plus potentiator P3; % fluorescence drop versus neutral controls. activity (quench increase), % at 7.58 µM. 350,000 tested, 0.36% active. AID 720511;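 active = mean added fluorescence quench of at least 8% versus neutral control, with both replicates also reaching 8%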;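 also: cells transiently co-express mutant CFTR-F508del with the halide-sensitive YFP; corrector assay measuring rescue of mutant channel to the surface after 24 h compound exposure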
# Cneo AK release – causes C. neoformans cell lysis; adenylate kinase release luminescence, 4 h; normalised: neutral wells 0, clomiphene wells 100; lysis activity, % at 15 µM; 360,000 tested, 0.2% active; AID 651654;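 active = mean lysis activity across replicates of at least 80%, whatever share of replicates individually reach that level; inactive = mean lysis activity below 80%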
#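 Signal: Adenylate kinase release luminescence | Assay system: Log-phase Cryptococcus neoformans yeast cells | Input: Cells at 5 × 10^6 per mL | Buffer or medium: Fresh YPD growth medium | Compound: Single dose | Schedule: Static 4 h at 37 °C with compound, 1 h detection | Controls: Clomiphene | Read-out: Luminescence rise reflecting yeast cell lysis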
# rRNA inh HTS – inhibits bacterial ribosomal RNA function over humanized ribosomes; E. coli WT GFP vs humanized-ribosome RFP mutants, fluorescence, 24 h; active compounds read low; DMSO median 0, no signal -100; GFP signal change (wild-type ribosome), % (no concentration beside the values); 350,000 tested, 1.6% active;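 active = significant combined selectivity score with lowered wild-type GFP, culture density cut under 30%, mutant RFP and density less affected; inactive = any of these conditions unmet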
# HIV Env fusion – HIV envelope-mediated fusion inhibition; AID 651610; HeLa-JRFL Env/CEM21 cell fusion, luciferase; 360,000 tested, 1.1% active; inhibition, % at 12.3 µM;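 active = mean replicate inhibition score of at least 50 and every replicate individually at or above 50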;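 also: 0% = plate neutral controls and 100% = maraviroc near 300 nM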
# GSIS activator – GLuc luminescence reporter in INS-1E cells, primary screen for activators of glucose-dependent secretion of insulin | AID 743287 | INS-1E GLuc reporter insulin secretion, 2-3 h | activation, % at 16.6 µM | 370,000 tested, 0.61% active;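 active = lowest replicate activation of at least 40%, so every replicate reaches that level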;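 also: 0% = median of neutral control wells and 100% = median of IBMX positive control wells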
# * marks the source's active call; other numbers are inactive results; x = no result given; [ ] = remark or other dose.
SMILES,miR122 inh,CFTR F508del cor,Cneo AK release,rRNA inh HTS,HIV Env fusion,GSIS activator
O=C(N/N=C\c1cc(Br)ccc1O)c1ccc(S(=O)(=O)N2CCCCC2)cc1,x,17*,x,9,x,-2
Fc1ccc(-n2nnc(-c3nccs3)n2)cc1,136*,-4,-4,-42,-139,-7
CCCCNC(=O)C[C@@H]1C[C@@]2(C(=O)OC)CCCCC=C2N(Cc2ccco2)C1=O,x,-1,x,x,-10,x
O=C(N/N=C/c1ccccc1)c1ccco1,x,-1,x,1,-18,3
C[C@H]1CN([C@@H](C)CO)C(=O)c2cc(NC(=O)Cc3ccccc3)ccc2O[C@@H]1CN(C)CC1CCCCC1,-9[16.7 µM],-1,-3,6,-8[16.7 µM],12
COC(=O)c1cn(C(=O)c2ccccc2Cl)c2ccccc12,x,3,x,-11,0,-2
CC(=O)Oc1ccccc1C(=O)C=Cc1cccc([N+](=O)[O-])c1,25,-1,4,-45*,-247,x
CC(C)(C)c1cccc(Cn2nnc3ccccc32)c1O,x,0,-2,-33,43,-19
C[C@H](O)C#Cc1ccc([C@@H]2[C@H]3CN(CC4CCOCC4)CCCCN3[C@H]2CO)cc1,-1[16.7 µM],2,0,8,x,1
C[C@@H]1CN([C@@H](C)CO)C(=O)c2cc(NC(=O)NC3CCCCC3)ccc2O[C@@H](C)CCCCO[C@H]1CN(C)C,-6[16.7 µM],1,0,3,-1[16.7 µM],0
Cc1ccccc1S(=O)(=O)N1CCCCN2[C@H](CO)[C@@H](c3ccc(-c4cccc(F)c4)cc3)[C@@H]2C1,-2[16.7 µM],-3,-8,-4,x,2
CO[C@H]1CN(C)C(=O)c2cc(NC(=O)C3CC3)ccc2OC[C@H](C)N(C(=O)CN(C)C)C[C@@H]1C,0[16.7 µM],1,-3,-3,x,10
O=C1CC(=O)Nc2cc(S(=O)(=O)NCc3cccs3)ccc2N1,-4,-1,1,9,-8,41*
CCC1=Nc2cc(C(=O)NCC3CCCO3)ccc2Sc2ccc(Cl)cc21 (centres undefined),x,15*,1,-12,-6,2
Fc1cccc(COc2ccccc2C(=S)N2CCCC2)c1,-2,2,1,-30*,-10,1
C/C=C/c1ccc([C@H]2[C@H](CO)N(S(=O)(=O)Cc3ccccc3)C23CN(C(=O)C2CCOCC2)C3)cc1,x,x,x,1,x,-8
Cc1ccc(SCCNC(=O)/C=C/c2ccccc2Cl)cc1,x,-1,0,-24*,x,-9
O=C(Nc1ccccc1)/C(=C/c1cccc(Br)c1)NC(=O)c1ccco1,-14,0,x,16,7,-1
CSc1ncnc2c1ncn2CCCN[C@H](C)c1cccc2ccccc12,0,3,-1,2,58*,-17
COc1ccc(NC(=O)N(C)C[C@@H]2OCCCC[C@@H](C)Oc3ccc(NS(=O)(=O)c4c(C)noc4C)cc3C(=O)N([C@H](C)CO)C[C@H]2C)cc1,-7[16.7 µM],-3,1,0,-160[16.7 µM],-3
Cc1ccc(NC(=O)COC(=O)c2cc(-c3cccs3)nn2-c2ccccc2)cc1[N+](=O)[O-],-3,x,-1,x,-82,69*
C=C[C@H](Cc1ccccc1)N(Cc1ccccc1)S(=O)(=O)N(Cc1ccccc1)[C@H](C=C)Cc1ccccc1,x,4,1,6,61*,2
CSCCC(Nc1ncnc2ccc(Br)cc12)C(=O)O (centres undefined),-2,x,0,8,5,16
CCCCCCN1C[C@H](n2cc(C3CC3)nn2)[C@@H](O)C[C@@H]1c1ccc(C)cc1,-3,0,2,-11,11,274*
CN1CCN(C(=O)C[C@H]2CC[C@H](NC(=O)c3ccc4c(c3)OCO4)[C@H](CO)O2)CC1,-9[16.7 µM],-1,-21,0,3[16.7 µM],16
SMILES,miR122 inh,CFTR F508del cor,Cneo AK release,rRNA inh HTS,HIV Env fusion,GSIS activator
O=C(C[C@H]1C=C[C@H](NS(=O)(=O)c2ccc(F)cc2)[C@@H](CO)O1)NC1CCCCC1,x,0,39,-1,14[16.7 µM],4
O=[N+]([O-])c1nn(-c2ccc(Cl)cc2)n(O)c1=NCc1cccnc1,-4,-2,1,-19*,-98,-16
Cc1ccc2nc(SCC(=O)Nc3ccccc3N3CCOCC3)c(C#N)cc2c1,23,x,-1,x,x,x
Cc1ccc(NS(=O)(=O)c2cc(C(=O)O)ccc2Cl)cc1,18,x,8,x,x,-1
C=CCn1c(CSc2nnc(-c3ccccc3)n2C)n[nH]c1=S,21,-1,2,8,-3,4
C[C@@H]1CN([C@H](C)CO)C(=O)Cc2cc(NS(=O)(=O)c3cccs3)ccc2O[C@@H]1CN(C)S(=O)(=O)c1ccccc1,32[16.7 µM],0,3,-1,-21[16.7 µM],-6
O=C(NCC[C@H]1CC[C@@H](NS(=O)(=O)c2cccc(F)c2)[C@H](CO)O1)c1cnccn1,x,-1,-1,3,-6[16.7 µM],-4
COc1ccc(CN(C)C[C@H]2Oc3ccc(NC(=O)Nc4ccc(F)cc4)cc3CC(=O)N([C@@H](C)CO)C[C@@H]2C)cc1,36[16.7 µM],-1,102*,-54,x,-19
Cc1ccccc1CN1CCc2c(OCC(=O)N3CCCCC3)cccc2C1=O,x,-1,x,-25*,4,-9
Cc1nc(C(=O)N2CCc3c([nH]c4ccccc34)C2c2ccccn2)cs1 (centres undefined),5,-1,x,-20*,20,-22
C[C@H]1NC(=O)[C@@]2(C)[C@H](c3ccccc3)[C@H]3COc4ccccc4[C@@H]3N2C1=O,-3,0,4,-2,92*,-2
C[C@H](CO)N1C[C@H](C)[C@@H](CN(C)C(=O)C2CCC2)Oc2cc(-c3ccncc3)ccc2S1(=O)=O,-1[16.7 µM],-1,x,-2,-8[16.7 µM],-2
CC(C)NC(=O)Nc1cccc2c1O[C@H](CN(C)C(=O)OC(C)(C)C)[C@H](C)CN(C)C2=O,x,x,x,1,x,5
O=C(Cc1ccccn1)N1CC(=O)N2[C@@H](CO)[C@H](c3ccc(C#CC4CCCCC4)cc3)[C@@H]2C1,x,2,x,4,x,6
COc1cc2c(c(OC)c1OC)C(=O)C(=Cc1ccccc1)O2,-10,0,-1,-29*,1,10
ClC1(Cl)CC1CSc1nnc(-c2ccncc2)o1 (centres undefined),-9,-2,-6,-19*,2,6

# Screening data from PubChem BioAssay.
